Series [1] in a line: Cytotoxicity against human HepG2 cells after 96 hrs by MTT assay. To be noted: read-out: MTD. The series is classed as cell-based. The method, boiled down: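 HepG2 cells seeded at 1 × 10^4 cells/well in MEM + 10% FBS, 24 h at 37 °C. Compounds diluted from DMSO stocks into MEM with 2% FBS (6.25, 12.5, 25, 50, 100, 200, 400 μM), DMSO kept below 1% (v/v). Added to monolayer; MTT read at OD570 after 96 h. % inhibition vs DMSO control; maximum nontoxic concentration determined.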
Background: Tetrazolium dyes change colour on reduction, which living cells bring about.

Series [2] relates to HepG2. Kind of series: Hepatoprotective activity against H2O2-induced human HepG2 cells assessed as reduction in AST level at 7.75 uM after 24 hrs (reference value: 32.36 +/- 0.79 U/L). The class given is functional. The method, boiled down:
(§1)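 HepG2 cells in log phase seeded at 1 × 10^4 cells/well and held 24 h at 37 °C. Exposed to 3.2 mM H2O2 for 2 h at 37 °C, then to test compound in medium with DMSO for 24 h. ALT or AST read directly in the supernatant. Controls: DMSO-only cells and H2O2-only model. Test concentrations kept within each compound's MTT-determined maximum nontoxic level. Mean ± SD, n = 3; paired-sample test.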

In series [3] the test system is HepG2. As to the kind of experiment: Hepatoprotective activity against H2O2-induced human HepG2 cells assessed as reduction in ALT level at 7.75 uM after 24 hrs (reference value: 23.22 +/- 1.22 U/L). The series is classed as functional. The method, boiled down:
as §1

For series [4], the system named is HepG2. As to the kind of experiment: Hepatoprotective activity against H2O2-induced human HepG2 cells assessed as reduction in ALT level at 15.5 uM after 24 hrs (reference value: 23.22 +/- 1.22 U/L). The series is classed as functional. The procedure, abridged:
as §1

Series [5] relates to HepG2. As to the kind of experiment: Hepatoprotective activity against H2O2-induced human HepG2 cells assessed as reduction in AST level at 3.88 uM after 24 hrs (reference value: 32.36 +/- 0.79 U/L). The class given is functional. The method, boiled down: as §1
For series [6], the system named is HepG2. As to the kind of experiment: Hepatoprotective activity against H2O2-induced human HepG2 cells assessed as reduction in ALT level at 3.88 uM after 24 hrs (reference value: 23.22 +/- 1.22 U/L). The class given is functional. The method, boiled down:
as §1

Series [7] concerns HepG2. As to the kind of experiment: Hepatoprotective activity against H2O2-induced human HepG2 cells assessed as reduction in AST level at 15.5 uM after 24 hrs (reference value: 32.36 +/- 0.79 U/L). The class given is functional. The method, boiled down:
as §1

In series [8] the test system is HepG2. As to the kind of experiment: Hepatoprotective activity against H2O2-induced human HepG2 cells assessed as reduction in ALT level at 59.90 uM after 24 hrs (reference value: 23.22 +/- 1.22 U/L). The series is classed as functional. The method, boiled down: as §1
The subject of series [9] is HepG2. Kind of series: Hepatoprotective activity against H2O2-induced human HepG2 cells assessed as reduction in AST level at 29.95 uM after 24 hrs (reference value: 32.36 +/- 0.79 U/L). The class given is functional. The method, boiled down: as §1
For series [10], the system named is HepG2. Kind of series: Hepatoprotective activity against H2O2-induced human HepG2 cells assessed as reduction in ALT level at 14.98 uM after 24 hrs (reference value: 23.22 +/- 1.22 U/L). The class given is functional. The method, boiled down:
as §1

For series [11], the system named is HepG2. As to the kind of experiment: Hepatoprotective activity against H2O2-induced human HepG2 cells assessed as reduction in AST level at 14.98 uM after 24 hrs (reference value: 32.36 +/- 0.79 U/L). The series is classed as functional. The method, boiled down: as §1
Series [12] has as its system HepG2. Kind of series: Hepatoprotective activity against H2O2-induced human HepG2 cells assessed as reduction in AST level at 59.90 uM after 24 hrs (reference value: 32.36 +/- 0.79 U/L). The series is classed as functional. The method, boiled down:
as §1

In series [13] the test system is HepG2. As to the kind of experiment: Hepatoprotective activity against H2O2-induced human HepG2 cells assessed as reduction in ALT level at 29.95 uM after 24 hrs (reference value: 23.22 +/- 1.22 U/L). The class given is functional. The method, boiled down:
as §1

Series [14] deals with HepG2. As to the kind of experiment: Hepatoprotective activity against H2O2-induced human HepG2 cells assessed as reduction in AST level at 4.60 uM after 24 hrs (reference value: 32.36 +/- 0.79 U/L). The series is classed as functional. The procedure, abridged: as §1
For series [15], the system named is HepG2. Kind of series: Hepatoprotective activity against H2O2-induced human HepG2 cells assessed as reduction in ALT level at 4.60 uM after 24 hrs (reference value: 23.22 +/- 1.22 U/L). The class given is functional. The procedure, abridged:
as §1

Series [16] relates to HepG2. Kind of series: Hepatoprotective activity against H2O2-induced human HepG2 cells assessed as reduction in ALT level at 9.20 uM after 24 hrs (reference value: 23.22 +/- 1.22 U/L). The class given is functional. The procedure, abridged: as §1
The subject of series [17] is HepG2. As to the kind of experiment: Hepatoprotective activity against H2O2-induced human HepG2 cells assessed as reduction in AST level at 18.40 uM after 24 hrs (reference value: 32.36 +/- 0.79 U/L). The series is classed as functional. The method, boiled down: as §1
For series [18], the system named is HepG2. As to the kind of experiment: Hepatoprotective activity against H2O2-induced human HepG2 cells assessed as reduction in ALT level at 18.40 uM after 24 hrs (reference value: 23.22 +/- 1.22 U/L). The series is classed as functional. The procedure, abridged: as §1
Series [19] relates to HepG2. Kind of series: Hepatoprotective activity against H2O2-induced human HepG2 cells assessed as reduction in AST level at 9.20 uM after 24 hrs (reference value: 32.36 +/- 0.79 U/L). The class given is functional. The method, boiled down:
as §1

Series [20] deals with HepG2. Kind of series: Hepatoprotective activity against H2O2-induced human HepG2 cells assessed as reduction in ALT level at 16.43 uM after 24 hrs (reference value: 23.22 +/- 1.22 U/L). The class given is functional. The method, boiled down:
as §1

Series [21] relates to HepG2. As to the kind of experiment: Hepatoprotective activity against H2O2-induced human HepG2 cells assessed as reduction in AST level at 65.70 uM after 24 hrs (reference value: 32.36 +/- 0.79 U/L). The series is classed as functional. The method, boiled down:
as §1

Series [22] deals with HepG2. Kind of series: Hepatoprotective activity against H2O2-induced human HepG2 cells assessed as reduction in AST level at 16.43 uM after 24 hrs (reference value: 32.36 +/- 0.79 U/L). The class given is functional. The procedure, abridged: as §1
For series [23], the system named is HepG2. As to the kind of experiment: Hepatoprotective activity against H2O2-induced human HepG2 cells assessed as reduction in ALT level at 65.70 uM after 24 hrs (reference value: 23.22 +/- 1.22 U/L). The series is classed as functional. The method, boiled down:
as §1

The subject of series [24] is HepG2. Kind of series: Hepatoprotective activity against H2O2-induced human HepG2 cells assessed as reduction in ALT level at 32.85 uM after 24 hrs (reference value: 23.22 +/- 1.22 U/L). The class given is functional. The method, boiled down: as §1
The subject of series [25] is HepG2. Kind of series: Hepatoprotective activity against H2O2-induced human HepG2 cells assessed as reduction in AST level at 32.85 uM after 24 hrs (reference value: 32.36 +/- 0.79 U/L). The class given is functional. The procedure, abridged: as §1

The structures appear in SMILES notation.

Take `C=C(C)[C@@H]1C[C@@H]2O[C@@]1(CCC(=O)O)CC1=C2[C@]2(C)CC[C@H]([C@H](C)CCC(=O)OC)[C@@]2(C)CC1=O`: in series [1], the MNTC at 96 h was 74.6 µM.
Regarding `C=C(C)[C@@H]1C[C@H](O)C2=C(C(=O)C[C@]3(C)[C@@H]([C@H](C)CCC(=O)O)CC[C@@]23C)[C@@]1(C)CCC(=O)OC`, the Activity in series [2] is listed as 26.54 U/L; in series [3], 19.32 U/L; in [4], 19.73 U/L; in series [5] it was 28.23 U/L; in [6], 21.01 U/L; in [7], 26.19 U/L. In series [1], the MNTC at 96 h was found to be 18.4 µM.
With `C=C(C)[C@@H]1C[C@H](O)C2=C(C(=O)C[C@]3(C)[C@@H]([C@H](C)CCC(=O)OC)CC[C@@]23C)[C@@]1(C)CCC(=O)O`, in [1], the MNTC at 96 h was 15.5 µM.
For `C=C(C)[C@@H]1C[C@H](O)C2=C(C(=O)C[C@]3(C)[C@@H]([C@H](C)CCC(=O)OC)CC[C@@]23C)[C@@]1(C)CCC(=O)OC`, the Activity worked out at 17.81 U/L in series [8]; 26.77 U/L in series [9]; 19.32 U/L in series [10]; 28.28 U/L in series [11]; 22.11 U/L in [12]; 18.51 U/L in series [13]. In addition, the MNTC at 96 h in series [1] came out at 59.9 µM.
Take `CC(C)=CC[C@H](O)[C@@H](C)[C@H]1CC[C@@]2(C)C3=CC[C@H]4C(C)(C)[C@@H](O)CC[C@]4(C)C3=CC[C@]12C`: in series [1], the MNTC at 96 h was 150 µM.
For the compound `C=C(C)[C@@H]1C[C@H](O)C2=C(C(=O)C[C@]3(C)[C@@H]([C@H](C)CCC(=O)O)CC[C@@]23C)[C@@]1(C)CCC(=O)O`, the MNTC at 96 h in [1] worked out at 65.7 µM. The Activity in series [14] turned out to be 30.38 U/L; in series [15], 19.61 U/L; in series [16], 20.2 U/L; in series [17] it was 20.66 U/L; in [18], 20.84 U/L; in series [19], 23.8 U/L.
For the compound `C[C@H]1C(=O)CC[C@@H]2[C@]1(C)CC[C@H]1[C@@]2(C)CC[C@@]2(C)[C@@H]3CC(C)(C)CC[C@]3(C)CC[C@]12C` [FRIEDELINE], the Activity in [20] is recorded as 18.92 U/L; in [21], 19.09 U/L; in series [22], 29.45 U/L; in [23], 16.06 U/L; in [24], 18.27 U/L; in [25], 25.43 U/L. In series [1], the MNTC at 96 h is 15 µM.

For the origin of these results see ChEMBL document CHEMBL3232759, “Hepatoprotective effects of triterpenoids from Ganoderma cochlear” (J Nat Prod, 2014).
